According to ChEMBL document CHEMBL1123090, “Inhibition of liver alcohol dehydrogenase and ethanol metabolism by 3-substituted thiolane 1-oxides” (J Med Chem, 1985):

Tests used:
[1] = target: Alcohol dehydrogenase (Equus caballus) (UniProt P00327+P00328); assay: In vitro inhibitory constant against horse liver alcohol dehydrogenase was determined
[2] = Compound dose that causes 50% toxicity in mice was determined; assay type: organism-based; conditions: mouse, in vivo
Method in brief: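 Fed male Swiss-Webster mice (16–20 g) given ip injections of sulfoxide solutions at 0.1–10 M (the concentration of the injected solution), at 0.1 mL/10 g body weight.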

[3] = tested on: Alcohol dehydrogenase (Macaca mulatta); assay: In vitro inhibitory constant against monkey liver alcohol dehydrogenase was determined; conditions: Cercopithecidae
[4] = species: Rattus norvegicus; assay: The Kii was determined with varied concentrations of inhibitor and ethanol by determining blood alcohol concentration in rats; assay type: functional
Method in brief: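 Fed male Sprague-Dawley rats (175–280 g) given inhibitor ip at 0–1.0 mmol/kg in saline, then 10 min later ethanol 19.6 mmol/kg ip. Tail blood ethanol measured over time by GC with tert-butyl alcohol internal standard. Initial elimination rate taken from tangent after 60-min absorption phase; Kii by nonlinear fit.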

[5] = In vitro inhibitory constant against rat liver alcohol dehydrogenase was determined
Method in brief: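 Enzymes partially purified from liver (DEAE-cellulose, then AMP-agarose affinity), all steps 0–5 °C. Ethanol varied 0.4–2 mM, 0.5 mM NAD+, 83 mM potassium phosphate pH 7.3 with 40 mM KCl, 37 °C. At least three inhibitor levels; 32 initial velocities by A340. Kii from uncompetitive fit; one or two experiments.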

| Structure (SMILES) | Kii [1] | LD50 [2] | Kii [3] | Kii [4] | Kii [5] |
| --- | --- | --- | --- | --- | --- |
| [O-][S+]1CCC(c2ccccc2)C1 (centres undefined) | 0.36 µM | 4000 µmol/kg | 1.5 µM | 87 µmol/kg | 1.1 µM |
| [O-][S+]1CCCC1 [TETRAMETHYLENE SULFOXIDE] |  | 45000 µmol/kg | 1600 µM | 340 µmol/kg | 130 µM |
| CC1CC[S+]([O-])C1 (centres undefined) | 7.5 µM | 1300 µmol/kg | 460 µM | 64 µmol/kg | 19 µM |
| CCCCCCC1CC[S+]([O-])C1 (centres undefined) | 0.19 µM | 770 µmol/kg | 0.35 µM | 65 µmol/kg | 0.13 µM |
| CCCCC1CC[S+]([O-])C1 (centres undefined) | 0.63 µM | 1400 µmol/kg | 2.3 µM | 11 µmol/kg | 1.1 µM |
